Data from PMC65698 (BMC Pharmacology, 2002).
Values belong to the molecule of their own block, whether it stands above or below them.

Tests used:
[1] = tested on: L1210/CPA cells; conditions: 50 μM DEAB in vitro; cited from earlier work
[2] = target: T1, mouse ALDH1A1 (Mus musculus, UniProt P24549); assay type: biochemical; conditions: IC50 of DPAB, substrate propanal, 1 mM NAD, pH 8.4, mean ± average deviation
T1 sequence (P24549 1-501): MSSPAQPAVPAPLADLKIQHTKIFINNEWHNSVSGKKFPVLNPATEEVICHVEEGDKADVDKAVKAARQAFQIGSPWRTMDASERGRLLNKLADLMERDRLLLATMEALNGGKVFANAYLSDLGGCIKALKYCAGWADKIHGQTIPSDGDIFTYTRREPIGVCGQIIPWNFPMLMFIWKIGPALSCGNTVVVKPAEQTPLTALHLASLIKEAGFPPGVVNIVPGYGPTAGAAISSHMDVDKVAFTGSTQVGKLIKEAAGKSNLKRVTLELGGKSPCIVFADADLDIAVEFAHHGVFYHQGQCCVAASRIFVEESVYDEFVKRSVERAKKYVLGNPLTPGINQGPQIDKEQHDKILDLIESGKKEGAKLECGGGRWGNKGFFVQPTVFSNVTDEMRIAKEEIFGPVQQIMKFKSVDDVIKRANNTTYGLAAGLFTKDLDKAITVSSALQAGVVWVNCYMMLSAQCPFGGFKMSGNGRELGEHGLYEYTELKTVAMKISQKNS

[3] = target: T2, human ALDH1A1 (Homo sapiens, UniProt P00352); assay type: biochemical; conditions: IC50 of DPAB, substrate propanal, 1 mM NAD, pH 8.4, mean ± average deviation
T2 sequence (P00352 1-501): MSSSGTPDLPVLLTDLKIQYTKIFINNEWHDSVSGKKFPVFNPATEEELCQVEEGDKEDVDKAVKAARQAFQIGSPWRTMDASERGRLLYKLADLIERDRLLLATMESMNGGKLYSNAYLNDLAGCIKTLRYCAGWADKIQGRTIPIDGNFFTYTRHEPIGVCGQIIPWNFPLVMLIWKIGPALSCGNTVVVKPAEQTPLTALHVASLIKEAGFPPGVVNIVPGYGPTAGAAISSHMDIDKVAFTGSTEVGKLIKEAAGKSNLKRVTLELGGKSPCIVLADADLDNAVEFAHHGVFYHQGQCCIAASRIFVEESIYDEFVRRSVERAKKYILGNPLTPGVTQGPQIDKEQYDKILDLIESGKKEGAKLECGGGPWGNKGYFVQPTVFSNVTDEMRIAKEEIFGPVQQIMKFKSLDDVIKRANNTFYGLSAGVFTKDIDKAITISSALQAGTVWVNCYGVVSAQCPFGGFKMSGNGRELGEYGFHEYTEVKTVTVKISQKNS

[4] = tested on: HL-60 cells; assay: HL-60 cell differentiation assay; assay type: cell-based, human
Summary of the method: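 HL-60 cells grown in RPMI-1640 with 15% FBS, 50 U/mL penicillin and 0.5 mg/mL streptomycin; subcultured and treated at 2 × 10^5 cells/mL. Test compound added in DMSO or ethanol, with no media change or washout; 1 μM retinoic acid used as a reference retinoid. Aliquots mixed 1:1 with a solution of 1.0% BSA, 0.2% NBT and 1.0 μg/mL TPA, then incubated 45 min at 37°C. Purple-precipitate-positive cells scored by bright-field microscopy in a counting chamber; two observers each counted two fields of ≥200 cells per well.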

[5] = tested on: HL-60 cells; assay: HL-60 cell survival by Trypan blue dye exclusion; assay type: cell-based, human; conditions: up to 144 hours
Summary of the method: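 HL-60 cells grown in RPMI-1640 with 15% FBS and penicillin/streptomycin, seeded at 2 × 10^5 cells/mL. Exposed to test compound (in DMSO or ethanol) for up to 144 h without media replacement or washout. Survival assessed by Trypan blue dye exclusion.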

[6] = tested on: ALDH1A1; conditions: dipropyl vs diethyl analog; cited from earlier work
[7] = HPLC assay for stability of retinal in culture media; assay type: physicochemical; conditions: 10 μM retinal in RPMI 1640 plus 15% fetal bovine serum, 37°C, day 6, no cells
Summary of the method: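 Retinal (10 μM) incubated in cell-free RPMI 1640 with 15% FBS at 37°C for six days. Media sampled every 24 h and extracted with 50% butanol:50% acetonitrile (v/v): vortexed 60 s, centrifuged 2 min at 16,000 × g. Organic layer diluted 1:5 in acetonitrile and run on reverse-phase C18 HPLC. Retinal and retinoic acid detected at 360 nm (retention 10.0 and 7.7 min).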

SMILES: CCN(CC)c1ccc(C=O)cc1 [DEAB, 4-(N, N-diethylamino) benzaldehyde]
Effect on resistance of L1210/CPA cells to 4-HC [1]: abolished the tumor cells' resistance to 4-HC

IC50 [2]: 0.04 ± 0.01 µM
IC50 [3]: 0.14 ± 0.04 µM
SMILES: CCCN(CCC)c1ccc(C=O)cc1 [DPAB, 4-(N,N-dipropylamino)benzaldehyde]
Effect on induction of differentiation by retinoic acid ([4]; 1 μM retinoic acid + 50 μM DPAB): did not alter the induction of differentiation by retinoic acid
Effect on cell viability [5]: nor did it affect cell viability
Efficacy for inhibition of ALDH1A1 relative to DEAB [6]: 10 fold

Retinal oxidized to retinoic acid in culture media [7]: less than 1%
SMILES: CC1=C(/C=C/C(C)=C/C=C/C(C)=C/C=O)C(C)(C)CCC1 [all-trans retinal]
Differentiation expressed as equivalent retinoic acid concentration ([4]; exposure to 1 μM for 96 hours): 0.05 to 0.1 µM

SMILES: CC1=C(/C=C/C(C)=C/C=C/C(C)=C/C(=O)O)C(C)(C)CCC1 [retinoic acid, all-trans retinoic acid]
Cells differentiated to granulocytes (positive NBT staining) ([4]; continuous exposure to 1 μM for 96 hours): ~40%
